For assay [1], the target named is T1, Tubulin (Sus scrofa) (UniProt P02554+P02550). Kind of assay: Ratio of compound Kd to plinabulin Kd for porcine tubulin. The assay is classed as protein assay.
Assay [2] concerns the target T1, Tubulin (Sus scrofa). Kind of assay: Binding affinity to porcine tubulin at 2 uM incubated for 30 mins followed by UV irradiation at 365 nm at distance of 10 cm on ice by SDS-PAGE analysis in presence of plinabulin. The assay is classed as protein assay. In outline:
(§1)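 Competition labelling. […] Probe (2 µM, 2% DMSO final) was then added for 30 min at 37 °C. Irradiated at 365 nm, 10 cm, on ice for 30 s. Read by 10% SDS–PAGE and streptavidin–HRP/ECL blot.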

Assay [3] concerns the target T1, Tubulin (Sus scrofa). Kind of assay: Binding affinity to porcine tubulin incubated for 30 mins followed by UV irradiation at 365 nm for 30 seconds at distance of 10 cm on ice by SDS-PAGE analysis. The assay is classed as protein assay. In outline:
(§2)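 Tubulin (2 µM) in MES buffer pH 6.8 with 1 mM GTP and 2% DMSO, incubated with compound 30 min at 37 °C. Irradiated at 365 nm, 10 cm, on ice, 0–30 s. Separated by 10% SDS–PAGE and blotted to PVDF. Labelled tubulin detected with streptavidin–HRP/ECL chemiluminescence.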

In assay [4] the target is T1, Tubulin (Sus scrofa). Nature of the assay: Binding affinity to porcine tubulin at 2 uM incubated for 30 mins followed by UV irradiation at 365 nm at distance of 10 cm on ice by SDS-PAGE analysis in presence of D-biotin. The assay is classed as protein assay. The method in brief:
as §1

For assay [5], the target named is T1, Tubulin (Sus scrofa). Kind of assay: Binding affinity to porcine tubulin at 2 uM incubated for 30 mins by SDS-PAGE analysis. Format: protein assay. In outline:
as §2

Assay [6] has as its target T1, Tubulin (Sus scrofa). Kind of assay: Binding affinity to porcine tubulin at 2 uM incubated for 30 mins followed by UV irradiation at 365 nm at distance of 10 cm on ice by SDS-PAGE analysis. The assay is classed as protein assay. As to conditions: TDE = time-dependent effect. The method in brief:
as §2

The subject of assay [7] is HT-29. Kind of assay: Ratio of compound IC50 to plinabulin IC50 for human HT-29 cells. The assay is classed as functional.
Assay [8] deals with HT-29. Kind of assay: Cytotoxicity against human HT-29 cells after 72 hrs by XTT/PMS method. As to conditions: HT-29, 72 h. Format: functional, cell-based. In outline:
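HT-29 colorectal adenocarcinoma cells in McCoy's 5A with 10% FBS, seeded at 5000 cells/well the day before. DMSO stocks serially diluted to 20 µM–2 pM final, exposed 72 h. XTT 0.1 mg/mL with 25 µM PMS added for 1 h. Formazan read at 492 nm, corrected at 690 nm. IC50 from triplicate experiments.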

Assay [9] concerns the target T1, Tubulin (Sus scrofa). Kind of assay: Binding affinity to porcine tubulin at 2 uM incubated for 30 mins followed by UV irradiation at 365 nm at distance of 10 cm on ice by SDS-PAGE analysis in presence of colchicine. Format: protein assay. In outline:
as §1

In another assay the target is Tubulin (Sus scrofa, UniProt P02554+P02550). Kind of assay: Binding affinity to porcine tubulin after 1 hr by spectrofluorometric analysis. Format: protein assay. In outline:
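Purified porcine tubulin (0.5 µM) in MES buffer pH 6.8 at 37 °C, titrated with compound. Kd derived from the quenching titration.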

Calls of active or inactive are those of the source. The rule behind the calls is not given here.

This note sets out measurements from ChEMBL document CHEMBL1641522 (Bioorg Med Chem, 2011).

T1 sequence (P02550 whole entry, looked up): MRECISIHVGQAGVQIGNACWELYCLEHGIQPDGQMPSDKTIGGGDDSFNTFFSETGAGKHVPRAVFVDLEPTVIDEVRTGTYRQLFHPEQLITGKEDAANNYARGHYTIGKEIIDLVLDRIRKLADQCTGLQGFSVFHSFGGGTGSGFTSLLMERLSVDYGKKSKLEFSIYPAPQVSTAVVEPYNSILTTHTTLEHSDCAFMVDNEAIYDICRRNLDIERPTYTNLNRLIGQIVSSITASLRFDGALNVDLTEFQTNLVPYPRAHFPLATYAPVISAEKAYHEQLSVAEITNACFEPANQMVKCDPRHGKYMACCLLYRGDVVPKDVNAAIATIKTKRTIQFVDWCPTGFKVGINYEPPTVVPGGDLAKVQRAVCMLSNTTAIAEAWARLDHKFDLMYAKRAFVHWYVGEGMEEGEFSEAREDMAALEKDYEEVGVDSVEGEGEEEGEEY
T1 sequence (P02554 whole entry, looked up): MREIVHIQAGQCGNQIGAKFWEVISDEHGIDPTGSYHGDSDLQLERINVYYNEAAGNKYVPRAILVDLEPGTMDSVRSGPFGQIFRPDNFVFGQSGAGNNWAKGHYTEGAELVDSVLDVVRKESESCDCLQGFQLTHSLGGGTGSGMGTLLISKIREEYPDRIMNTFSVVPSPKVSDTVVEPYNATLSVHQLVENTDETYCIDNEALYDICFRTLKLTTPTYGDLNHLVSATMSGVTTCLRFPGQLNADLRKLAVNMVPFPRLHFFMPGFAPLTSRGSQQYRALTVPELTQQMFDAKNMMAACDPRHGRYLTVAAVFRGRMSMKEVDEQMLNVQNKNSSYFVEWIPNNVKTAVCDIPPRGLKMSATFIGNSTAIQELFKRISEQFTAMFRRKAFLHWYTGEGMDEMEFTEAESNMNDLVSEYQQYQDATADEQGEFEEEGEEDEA

Regarding `CC(C)(Cc1cn(CCCNC(=O)CCCCCNC(=O)CCCCCNC(=O)CCCC[C@@H]2SC[C@@H]3NC(=O)N[C@@H]32)nn1)c1ocnc1/C=c1\[nH]c(=O)/c(=C/c2cccc(C(=O)c3ccccc3)c2)[nH]c1=O` (stereo in doubt), the Ratio on Tubulin (Sus scrofa) [1] was determined as 17. Also, the outcome at Tubulin (Sus scrofa) [2], at Tubulin (Sus scrofa) [4], on Tubulin (Sus scrofa) [5] and on Tubulin (Sus scrofa) [9] was inactive. Moreover, the Activity entry on Tubulin (Sus scrofa) [3] was “Dose-dependent effect”; on Tubulin (Sus scrofa) [6], “tde”. The “Ratio IC50” value with HT-29 [7] was 725. In the assay on HT-29 [8], this compound displayed an IC50 of 9790 nM. The same compound came in with a Kd at Tubulin of 17900 nM.
Turning to `COc1cc2c(c(OC)c1OC)-c1ccc(OC)c(=O)cc1[C@@H](NC(C)=O)CC2` [COLCHICINE], in the assay on HT-29 [8], it took 16.6 nM to reach half-maximal inhibition (IC50).
Still for that read-out and setting: the same measure for `CC(C)(C)c1[nH]cnc1/C=c1\[nH]c(=O)/c(=C/c2ccccc2)[nH]c1=O` [PLINABULIN]: 13.5 nM.
